Laboratory results as given in ChEMBL document CHEMBL3046220, “Bioactive saponin from tea seed pomace with inhibitory effects against Rhizoctonia solani” (J Agric Food Chem, 2010).

Tests used:
Rhizoctonia solani [1] = assay: Antifungal activity against Rhizoctonia solani AG-4 assessed as inhibition of colony size at 10 ppm at 27 degC measured after 48 hr; format: functional; conditions: AG-4, 48 h
Method in brief: (§1)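 R. solani AG-4 RST-04 was kept on PDA slants. Samples were dissolved in distilled water, with distilled water as the control. Growth was on PDA plates at 27 °C for 48 h. Colony size was measured as mean ± SE (n = 8). Inhibition % = [(control colony size − treatment colony size)/control colony size] × 100. Groups were compared by Duncan's multiple-range test (p = 0.05).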

Rhizoctonia solani [2] = assay: Antifungal activity against Rhizoctonia solani AG-4 assessed as inhibition of colony size at 30 ppm at 27 degC measured after 48 hr; format: functional; conditions: AG-4, 48 h; method in brief: as §1
Rhizoctonia solani [3] = assay: Antifungal activity against Rhizoctonia solani AG-4 assessed as inhibition of colony size at 60 ppm at 27 degC measured after 48 hr; format: functional; conditions: AG-4, 48 h; method in brief: as §1
Rhizoctonia solani [4] = assay: Antifungal activity against Rhizoctonia solani AG-4 assessed as inhibition of colony size at 100 ppm at 27 degC measured after 48 hr; format: functional; conditions: AG-4, 48 h; method in brief: as §1
Rhizoctonia solani [5] = assay: Antifungal activity against Rhizoctonia solani AG-4 assessed as inhibition of mycelial growth at 27 degC measured after 48 hr; format: functional, organism-based
Rhizoctonia solani [6] = assay: Antifungal activity against Rhizoctonia solani AG-4 assessed as inhibition of colony size at 125 ppm at 27 degC measured after 48 hr; format: functional; conditions: AG-4, 48 h; method in brief: as §1
Rhizoctonia solani [7] = assay: Antifungal activity against Rhizoctonia solani AG-4 assessed as inhibition of colony size at 25 ppm at 27 degC measured after 48 hr; format: functional; conditions: AG-4, 48 h
Method in brief: (§2)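 R. solani AG-4 RST-04 was grown on potato dextrose agar plates at 27 °C for 48 h, with the reference fungicide tested across 0.25-250 ppm. Samples were dissolved in distilled water, and plates given distilled water alone served as control. Colony size was read as the mean of n = 8. Inhibition (%) = [(control colony size − treated colony size)/control colony size] × 100.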

Rhizoctonia solani [8] = assay: Antifungal activity against Rhizoctonia solani AG-4 assessed as inhibition of colony size at 250 ppm at 27 degC measured after 48 hr; format: functional; conditions: AG-4, 48 h; method in brief: as §2
Rhizoctonia solani [9] = assay: Antifungal activity against Rhizoctonia solani AG-4 assessed as inhibition of colony size at 0.25 ppm at 27 degC measured after 48 hr; format: functional; conditions: AG-4, 48 h; method in brief: as §2
Rhizoctonia solani [10] = assay: Antifungal activity against Rhizoctonia solani AG-4 assessed as inhibition of colony size at 2.5 ppm at 27 degC measured after 48 hr; format: functional; conditions: AG-4, 48 h; method in brief: as §2

SMILES	inhibition at 10 ppm (Rhizoctonia solani [1]) [%]	inhibition at 30 ppm (Rhizoctonia solani [2]) [%]	inhibition at 60 ppm (Rhizoctonia solani [3]) [%]	inhibition at 100 ppm (Rhizoctonia solani [4]) [%]	IC50 (Rhizoctonia solani [5]) [ppm]	inhibition at 125 ppm (Rhizoctonia solani [6]) [%]	inhibition at 25 ppm (Rhizoctonia solani [7]) [%]	inhibition at 250 ppm (Rhizoctonia solani [8]) [%]	inhibition at 0.25 ppm (Rhizoctonia solani [9]) [%]	inhibition at 2.5 ppm (Rhizoctonia solani [10]) [%]
C/C=C(/C)C(=O)O[C@H]1CC(C)(C)C[C@H]2C3=CC[C@@H]4[C@@]5(C)CC[C@H](O[C@@H]6O[C@H](C(=O)O)[C@@H](O)[C@H](O[C@@H]7OC[C@H](O)[C@H](O)[C@H]7O[C@@H]7O[C@H](CO)[C@@H](O)[C@H](O)[C@H]7O)[C@H]6O[C@@H]6O[C@H](CO)[C@H](O)[C@H](O)[C@H]6O)[C@@](C)(C=O)[C@@H]5CC[C@@]4(C)[C@]3(C)C[C@@H](O)[C@@]12CO [CAMELLIASAPONIN B1]	6.43	46.8	56.5	63.4	55.7	–	–	–	–	–
C[C@@H]1O[C@@H](OC[C@H]2O[C@@H](Oc3c(-c4ccc(O)cc4)oc4cc(O)cc(O)c4c3=O)[C@H](O[C@@H]3O[C@H](CO)[C@H](O)[C@H](O)[C@H]3O)[C@@H](O)[C@@H]2O)[C@H](O)[C@H](O)[C@H]1O [CAMELLIASIDE A]	–	–	–	–	> 125	-14.7	–	–	–	–
C[C@@H]1O[C@@H](OC[C@H]2O[C@@H](Oc3c(-c4ccc(O)cc4)oc4cc(O)cc(O)c4c3=O)[C@H](O[C@@H]3OC[C@@H](O)[C@H](O)[C@H]3O)[C@@H](O)[C@@H]2O)[C@H](O)[C@H](O)[C@H]1O [CAMELLIASIDE B]	–	–	–	–	> 125	-14.5	–	–	–	–
O=C(Nc1ccccc1)N(Cc1ccc(Cl)cc1)C1CCCC1 [PENCYCURON]	–	–	–	–	< 0.25	–	83.9	81.9	66.6	73.6
